Data published in the M2OR odorant receptor database.

molecular target: T1, OR10J5 (Homo sapiens) (UniProt Q8NHC4); details: stereoisomer not certain
T1 sequence (whole entry): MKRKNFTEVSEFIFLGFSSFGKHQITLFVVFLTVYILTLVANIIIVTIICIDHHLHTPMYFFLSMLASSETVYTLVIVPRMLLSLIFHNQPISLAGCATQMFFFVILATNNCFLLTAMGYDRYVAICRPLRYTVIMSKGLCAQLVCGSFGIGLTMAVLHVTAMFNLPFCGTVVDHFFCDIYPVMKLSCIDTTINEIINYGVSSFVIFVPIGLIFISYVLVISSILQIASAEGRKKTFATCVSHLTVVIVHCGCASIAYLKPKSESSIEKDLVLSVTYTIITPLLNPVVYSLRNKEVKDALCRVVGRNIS
Method in brief: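 Each receptor–molecule pair is labelled responsive or non-responsive (inactive) according to whether the original authors judged the measured signal statistically different from baseline. The data were taken from the main text and supplementary material of published papers and checked for typos and inconsistencies. Assay methods differed by source, with transient luciferase assays in mammalian cell lines being common.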
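Further: active if original authors judged signal statistically different from baseline.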

Odorant receptor agonist call, inactive:
CCCCC(=O)CC, CCCCCOC(=O)CCCCC, CCOC(=O)C(C)C, CCCC(=O)C(C)=O, CCCCCCC(=O)[O-].[H+], CC(=O)OCc1ccccc1, CC(=O)OCC=C(C)C, CCCCCC(=O)CC, CCC(=O)C(=O)CC, CCCCCCCCCO, CCCCCCCC(C)=O, CCCCCC1=C(C)CCC1=O, O=C1CCOc2ccccc21, CC(C)=CCCC(C)=CCO, CCCCCCOC(C)=O, CCCCCCCC(=O)[O-].[H+], CC12CCC(CC1=O)C2(C)C (stereo not given), CCCCCCCCC(=O)O, CCCCC(C)=O, CCC(C(=O)O)c1ccccc1 (stereo not given), CC(=O)Oc1ccccc1, CCCCOC=O, CCCCCC=O, CCCCCCC(C)=O, CCCCC(=O)O, CCCCCCCCCC(=O)[O-].[H+], O=C1Cc2ccccc2O1, CCCCCCCCCS, O=c1ccc2ccccc2o1, COc1cc(C(=O)O)ccc1O
